Viability data for 40 compounds are collected here from PubChem BioAssay.

SMILES strings stand for the structures. Active and inactive are the calls of the source.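 The calls were made as follows, unless noted: active = viability at or below 30% in both replicate assays; inconclusive = viability at or below 30% in just one of the two assays; inactive = the rest.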

One assay in a line: reduced viability of SK-BR-3 breast cancer cells – cell-based, 24 h, human, pilot screen (AID 572;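 active = viability at or below 10% of carrier control in both of two separate runs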;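 also: compound exposure lasted between 18 and 24 h rather than exactly 24 h; 100% = carrier-treated control wells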). The note with it: SK-BR-3 viability, CellTiter-Glo luminescence, at 10 µM, active compounds read low. A general note: Cellular ATP, detected with luciferase, serves as a proxy for viable cell number.
With `COc1cccc(-n2ccnc2SCC(=O)N2CCc3ccccc32)c1`, the viability is 94.5% (inactive).
Turning to `C=CCc1cc(C(=O)N2CCCCC2)ccc1O`, the viability was 104% (inactive).
For `CCN(CC)c1ccc(-c2nn3c(-c4cccnc4)nnc3s2)cc1`, the viability was 91.5% (inactive).
Same read-out and setting: for `Cc1ccc(NC(=O)CSc2nnc(-c3ccncc3)n2C)cc1C` the value was 90% (inactive).
On to `O=C(Nc1ccc(Br)cc1F)c1sccc1-n1cccc1`, for which the viability is 87.5% (inactive).
The same measure, in the same setting: for `Cc1nc(CNS(=O)(=O)c2ccc3c(c2)OCCO3)cs1` the value was 96% (inactive).
Still for that read-out and setting: for `CCOC(=O)c1[nH]c(C)c(C(=O)NCC2CCCO2)c1C` (stereo not given) the value was 99% (inactive); for `N#CC1=C(N)N(c2ccccc2)C2=C(C(=O)CCC2)C1c1cccs1` (stereo not given), 96.5% (inactive).
Same read-out and setting: for `COc1cccc(C(=O)n2cnnc2N)c1OC` the value was 120% (inactive).
In the case of `COC(=O)c1cc2oc(C)cc2n1CC(=O)Nc1ccc(C)c(C)c1`, the viability is 85.5% (inactive).
As for `O=C(CSCc1cnn(-c2ccccc2)c1-n1cccc1)NCC1CCCO1` (stereo not given), the viability was 97.5% (inactive).
Consider `N=c1c(C(=O)NCc2ccc3c(c2)OCO3)cc2c(=O)n3ccccc3nc2n1Cc1cccnc1`, for which the viability was 73.5% (inactive).
Same read-out and setting: the result for `Cc1cc(Br)ccc1NC(=O)CCN1C(=O)c2ccncc2C1=O` reads 104% (inactive); that for `O=C1N2c3ccccc3CCc3cccc(c32)C1(O)C(F)(F)F` (stereo not given), 94.5% (inactive).
On to `Cn1c(SCC(=O)Nc2ccc3c(c2)oc2ccccc23)nnc1-c1ccccc1`, for which the viability is 83% (inactive).
Turning to `CCOc1ccc(S(=O)(=O)Nc2cccc(Cl)c2)cc1`, the viability is 86% (inactive).
Still for that read-out and setting: the result for `Nn1c(CSc2nc3ccccc3o2)nnc1CSc1nc2ccccc2o1` reads 86% (inactive).
Same read-out and setting: for `CC1=C(C(=O)OC2CCCCC2)C(c2cccnc2)n2ncnc2N1` (stereo not given) the value was 104% (inactive).
As to `COC(=O)c1ccccc1NC(=O)C1CC(=O)N(c2ccccc2)C1` (stereo not given), the viability was 122% (inactive).
As for `O=C(c1ccc2c(c1)OCCO2)C1CCN(C(=O)c2ccc(F)cc2)CC1`, the viability was 102% (inactive).
Regarding `Cc1nc(=S)n(-c2ccccc2)[nH]1`, the viability is 104% (inactive).
Still for that read-out and setting: the result for `CC(C)CC(=O)Nc1ccccc1-c1nnn(CC(=O)N2CCOCC2)n1` reads 102% (inactive).
For `O=C(c1ccccc1)N1CCCCC(Sc2nnnn2-c2ccccc2)C1=O` (stereo not given), the viability is 89.5% (inactive).
The same measure, in the same setting: the result for `CC(=O)Nc1ccccc1OCc1nnc(-c2cccs2)o1` reads 97% (inactive); that for `CCOc1ccc(CN2CCN(c3cc(C)nc4c5c(C)cc(C)nc5nn34)CC2)cc1`, 80% (inactive); that for `CCSc1nnc2c(n1)OC=Nc1ccc(Br)cc1-2`, 92.5% (inactive).
For the compound `Cc1ccc2nc(SCC(=O)NCc3ccco3)c(C#N)cc2c1`, the viability is 90.5% (inactive).
As to `CCN(CC)c1ccc2cc(NC(=O)CCC(=O)O)c(=O)oc2c1`, the viability is 89% (inactive).
For `COc1ccc(CN(CC(=O)NCc2ccco2)C(=O)CCC(=O)Nc2nccs2)cc1`, the viability is 96% (inactive).
Regarding `CC(=O)c1cccc(NC(=O)N2C3CCC2CC(O)(c2cccnc2)C3)c1` (stereo not given), the viability is 102% (inactive).
In the case of `Cc1nc2scc(-c3cccs3)c2c(=O)n1-n1cccc1`, the viability was 92% (inactive).
`NC1=NC(c2ccc(Br)cc2)n2c(nc3ccccc32)N1` (stereo not given): the viability is 90% (inactive).
Regarding `CSCC[C@@H](Nc1nc(-c2ccccc2)nc2c1oc1ccccc12)C(=O)O`, the viability was 91% (inactive).
The same measure, in the same setting: for `Cc1csc(SCC(=O)NC(=O)NCc2ccccc2)n1` the value was 108% (inactive).
With `CCSc1ncc(C#N)c(=O)[nH]1`, the viability was 117% (inactive).
For `CCSc1nnc(NC(=O)CSc2ncccn2)s1`, the viability is 97.5% (inactive).
For `COc1ccc(N2CCN(CCCNC(=O)C3(S(=O)(=O)c4ccc(Cl)cc4)CC3)CC2)cc1`, the viability was 87.5% (inactive).
The same measure, in the same setting: for `COc1ccc(OC)c(C2=NOC(C(=O)NCCN3CCOCC3)C2)c1` (stereo not given) the value was 107% (inactive).
For `COc1ccc(CN2CC(C(=O)NCc3ccccn3)CC2=O)cc1` (stereo not given), the viability was 92.5% (inactive).
Turning to `c1ccc(-n2ncc3c(N4CCCCC4)ncnc32)cc1`, the viability was 105% (inactive).

The nature of the next assay: HUVEC growth inhibition – cell-based, human, primary screen (AID 575).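 Also: 100% = median of untreated cell wells with 0.1% DMSO on each plate.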 To be noted: HUVEC proliferation, CellTiter-Glo luminescence, 72 h; at 10 µM; active compounds read low. Put shortly:
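Test system: primary human umbilical vein endothelial cells; medium: endothelial basal medium with 2% FBS plus growth supplements; dosing: 10 µM compound only; times: 72 h treatment at 37 °C; signal: CTG luminescence; read-out: % viability relative to median vehicle-well signal on each plate; control set: vehicle and MePR control wells; plate: 384-well, collagen-coated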
Turning to `COc1cccc(-n2ccnc2SCC(=O)N2CCc3ccccc32)c1`, the viability is 109% (inactive).
`C=CCc1cc(C(=O)N2CCCCC2)ccc1O`: the viability was 88% (inactive).
As for `CCN(CC)c1ccc(-c2nn3c(-c4cccnc4)nnc3s2)cc1`, the viability was 37% (inactive).
On the same count and under the same terms, for `Cc1ccc(NC(=O)CSc2nnc(-c3ccncc3)n2C)cc1C` the value was 110% (inactive).
Consider `O=C(Nc1ccc(Br)cc1F)c1sccc1-n1cccc1`, for which the viability was 93.5% (inactive).
In the case of `Cc1nc(CNS(=O)(=O)c2ccc3c(c2)OCCO3)cs1`, the viability is 105% (inactive).
As for `CCOC(=O)c1[nH]c(C)c(C(=O)NCC2CCCO2)c1C` (stereo not given), the viability is 108% (inactive).
Consider `N#CC1=C(N)N(c2ccccc2)C2=C(C(=O)CCC2)C1c1cccs1` (stereo not given), for which the viability is 80.8% (inactive).
As for `COc1cccc(C(=O)n2cnnc2N)c1OC`, the viability was 89.2% (inactive).
As for `COC(=O)c1cc2oc(C)cc2n1CC(=O)Nc1ccc(C)c(C)c1`, the viability was 59.5% (inactive).
Take `O=C(CSCc1cnn(-c2ccccc2)c1-n1cccc1)NCC1CCCO1` (stereo not given): the viability is 94.1% (inactive).
For the compound `N=c1c(C(=O)NCc2ccc3c(c2)OCO3)cc2c(=O)n3ccccc3nc2n1Cc1cccnc1`, the viability is 87% (inactive).
Take `Cc1cc(Br)ccc1NC(=O)CCN1C(=O)c2ccncc2C1=O`: the viability is 86.1% (inactive).
As to `O=C1N2c3ccccc3CCc3cccc(c32)C1(O)C(F)(F)F` (stereo not given), the viability is 96.4% (inactive).
As to `Cn1c(SCC(=O)Nc2ccc3c(c2)oc2ccccc23)nnc1-c1ccccc1`, the viability was 53.1% (inactive).
Take `CCOc1ccc(S(=O)(=O)Nc2cccc(Cl)c2)cc1`: the viability was 50.7% (inactive).
`Nn1c(CSc2nc3ccccc3o2)nnc1CSc1nc2ccccc2o1`: the viability was 115% (inactive).
As for `CC1=C(C(=O)OC2CCCCC2)C(c2cccnc2)n2ncnc2N1` (stereo not given), the viability is 105% (inactive).
As to `COC(=O)c1ccccc1NC(=O)C1CC(=O)N(c2ccccc2)C1` (stereo not given), the viability was 114% (inactive).
For `O=C(c1ccc2c(c1)OCCO2)C1CCN(C(=O)c2ccc(F)cc2)CC1`, the viability was 93.7% (inactive).
For the compound `Cc1nc(=S)n(-c2ccccc2)[nH]1`, the viability was 107% (inactive).
In the case of `CC(C)CC(=O)Nc1ccccc1-c1nnn(CC(=O)N2CCOCC2)n1`, the viability was 87.8% (inactive).
For `O=C(c1ccccc1)N1CCCCC(Sc2nnnn2-c2ccccc2)C1=O` (stereo not given), the viability is 82.7% (inactive).
Regarding `CC(=O)Nc1ccccc1OCc1nnc(-c2cccs2)o1`, the viability was 82.1% (inactive).
As to `CCOc1ccc(CN2CCN(c3cc(C)nc4c5c(C)cc(C)nc5nn34)CC2)cc1`, the viability is 94.2% (inactive).
In the case of `CCSc1nnc2c(n1)OC=Nc1ccc(Br)cc1-2`, the viability is 79.3% (inactive).
The same measure, in the same setting: the result for `Cc1ccc2nc(SCC(=O)NCc3ccco3)c(C#N)cc2c1` reads 82.3% (inactive); that for `CCN(CC)c1ccc2cc(NC(=O)CCC(=O)O)c(=O)oc2c1`, 81.1% (inactive).
Regarding `COc1ccc(CN(CC(=O)NCc2ccco2)C(=O)CCC(=O)Nc2nccs2)cc1`, the viability is 85.5% (inactive).
Still for that read-out and setting: the result for `CC(=O)c1cccc(NC(=O)N2C3CCC2CC(O)(c2cccnc2)C3)c1` (stereo not given) reads 100% (inactive); that for `Cc1nc2scc(-c3cccs3)c2c(=O)n1-n1cccc1`, 82.3% (inactive).
As for `NC1=NC(c2ccc(Br)cc2)n2c(nc3ccccc32)N1` (stereo not given), the viability is 75.5% (inactive).
Turning to `CSCC[C@@H](Nc1nc(-c2ccccc2)nc2c1oc1ccccc12)C(=O)O`, the viability is 84.2% (inactive).
Consider `Cc1csc(SCC(=O)NC(=O)NCc2ccccc2)n1`, for which the viability is 103% (inactive).
For `CCSc1ncc(C#N)c(=O)[nH]1`, the viability was 96.5% (inactive).
In the case of `CCSc1nnc(NC(=O)CSc2ncccn2)s1`, the viability was 112% (inactive).
As to `COc1ccc(N2CCN(CCCNC(=O)C3(S(=O)(=O)c4ccc(Cl)cc4)CC3)CC2)cc1`, the viability was 87.2% (inactive).
As for `COc1ccc(OC)c(C2=NOC(C(=O)NCCN3CCOCC3)C2)c1` (stereo not given), the viability is 102% (inactive).
Take `COc1ccc(CN2CC(C(=O)NCc3ccccn3)CC2=O)cc1` (stereo not given): the viability is 101% (inactive).
For the compound `c1ccc(-n2ncc3c(N4CCCCC4)ncnc32)cc1`, the viability is 59.4% (inactive).

One may read the viability as a read-out of living cells in per cent, often relative to untreated cells.
